The results in this text go back to PMC4475445 (Journal of immunology (Baltimore, Md. : 1950), 2015).

Data set [1] concerns BMMΦ. Kind of data set: Apoptosis assay. Conditions: wild-type and Btk-/-Tec-/- BMMΦ, several doses, Figure S2D. Type of data set: cell-based. The method, boiled down: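 Bone marrow was flushed from femurs and tibias of 6–15-week-old mice, red cells were lysed, and the cells were filtered and plated at 7.5 × 10^5 cells/ml. Cells were grown in DMEM with 10% heat-inactivated FBS, 10 mM Hepes and 10% CMG 12-14 conditioned medium as the M-CSF source, and re-plated on day 5. Apoptosis was scored by annexin V/7-AAD staining and flow cytometry.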

The subject of data set [2] is BMMΦ. Kind of data set: TLR-dependent cytokine secretion. Type of data set: cell-based, mouse. As to conditions: 30 min pretreatment, then LPS or CpG 16 h; wild-type and Btk-/-Tec-/- BMMΦ.
The test system of the next data set is Tec kinases. Kind of data set: Kinase selectivity panel. Format: biochemical. As to conditions: 1μM test concentration, 10 μM 33P-ATP; Supplemental Table 2. Summed up:
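Test compound was dissolved in DMSO and tested at 1 μM final. Each kinase was added to fresh substrate with cofactors in reaction buffer and preincubated 30 min at room temperature. Reactions were started with 10 μM 33P-ATP and ran 2 hr at room temperature. After termination, unreacted phosphate was washed off with 0.1% phosphoric acid and bound label was read by P81 filtration. Run in duplicate; 10 μM staurosporine positive control.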

Another data set addresses T1, Tec (Homo sapiens, UniProt P42680).
T1 sequence (P42680 1-631): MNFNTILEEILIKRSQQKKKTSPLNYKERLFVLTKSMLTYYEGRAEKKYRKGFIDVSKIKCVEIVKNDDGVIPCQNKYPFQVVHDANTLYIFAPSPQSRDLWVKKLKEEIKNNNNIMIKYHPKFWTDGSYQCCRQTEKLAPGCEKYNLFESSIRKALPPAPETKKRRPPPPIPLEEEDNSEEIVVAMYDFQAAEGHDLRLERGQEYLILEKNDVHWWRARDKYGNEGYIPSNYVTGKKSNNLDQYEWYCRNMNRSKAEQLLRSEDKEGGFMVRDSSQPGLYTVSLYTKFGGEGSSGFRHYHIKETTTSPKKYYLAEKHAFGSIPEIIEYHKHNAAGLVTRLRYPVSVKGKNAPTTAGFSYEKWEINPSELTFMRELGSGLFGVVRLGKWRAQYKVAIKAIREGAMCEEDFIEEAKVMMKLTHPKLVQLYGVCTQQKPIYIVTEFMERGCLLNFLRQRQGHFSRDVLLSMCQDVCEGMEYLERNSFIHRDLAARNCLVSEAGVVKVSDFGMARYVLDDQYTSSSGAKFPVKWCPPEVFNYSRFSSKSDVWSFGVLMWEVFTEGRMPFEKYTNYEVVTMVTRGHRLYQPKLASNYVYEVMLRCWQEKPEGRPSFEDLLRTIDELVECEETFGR
The data set is described as follows: HotSpot radioisotope kinase assay. Type of data set: biochemical. The method, boiled down:
(§1)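 Radiometric HotSpot assay with P81 filter capture. Kinase was added to freshly prepared substrate with cofactors and preincubated 30 min at room temperature, then started with 33P-ATP, with ATP at Km or 10× Km. Reactions ran 2 hr at room temperature; unreacted phosphate was washed off with 0.1% phosphoric acid. Test compound: 10 doses, […] serial dilution from 10 μM. Duplicates; staurosporine positive control.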

The next data set deals with Btk (Homo sapiens, UniProt Q06187). The data set is described as follows: HotSpot radioisotope kinase assay. Type of data set: biochemical. Summed up: as §1
Sequence of Btk (Q06187 whole entry): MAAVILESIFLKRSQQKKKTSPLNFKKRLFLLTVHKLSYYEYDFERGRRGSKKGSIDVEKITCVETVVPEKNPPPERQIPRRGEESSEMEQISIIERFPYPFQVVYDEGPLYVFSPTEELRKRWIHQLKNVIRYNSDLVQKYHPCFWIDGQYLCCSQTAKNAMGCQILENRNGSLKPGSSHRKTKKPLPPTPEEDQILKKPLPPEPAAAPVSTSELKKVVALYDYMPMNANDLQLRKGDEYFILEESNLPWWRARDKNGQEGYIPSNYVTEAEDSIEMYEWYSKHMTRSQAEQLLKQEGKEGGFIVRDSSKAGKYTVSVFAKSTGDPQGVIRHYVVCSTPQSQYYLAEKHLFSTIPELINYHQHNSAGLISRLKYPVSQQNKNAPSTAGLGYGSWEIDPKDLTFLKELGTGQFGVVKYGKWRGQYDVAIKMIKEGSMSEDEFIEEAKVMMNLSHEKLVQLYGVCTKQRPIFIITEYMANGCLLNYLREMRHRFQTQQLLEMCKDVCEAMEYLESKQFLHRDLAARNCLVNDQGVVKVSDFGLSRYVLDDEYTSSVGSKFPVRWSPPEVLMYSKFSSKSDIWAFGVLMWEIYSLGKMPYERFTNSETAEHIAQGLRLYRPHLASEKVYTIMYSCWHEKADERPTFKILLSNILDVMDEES
The next data set has as its target T2, ITK (Homo sapiens, UniProt Q08881).
T2 sequence (Q08881 1-620): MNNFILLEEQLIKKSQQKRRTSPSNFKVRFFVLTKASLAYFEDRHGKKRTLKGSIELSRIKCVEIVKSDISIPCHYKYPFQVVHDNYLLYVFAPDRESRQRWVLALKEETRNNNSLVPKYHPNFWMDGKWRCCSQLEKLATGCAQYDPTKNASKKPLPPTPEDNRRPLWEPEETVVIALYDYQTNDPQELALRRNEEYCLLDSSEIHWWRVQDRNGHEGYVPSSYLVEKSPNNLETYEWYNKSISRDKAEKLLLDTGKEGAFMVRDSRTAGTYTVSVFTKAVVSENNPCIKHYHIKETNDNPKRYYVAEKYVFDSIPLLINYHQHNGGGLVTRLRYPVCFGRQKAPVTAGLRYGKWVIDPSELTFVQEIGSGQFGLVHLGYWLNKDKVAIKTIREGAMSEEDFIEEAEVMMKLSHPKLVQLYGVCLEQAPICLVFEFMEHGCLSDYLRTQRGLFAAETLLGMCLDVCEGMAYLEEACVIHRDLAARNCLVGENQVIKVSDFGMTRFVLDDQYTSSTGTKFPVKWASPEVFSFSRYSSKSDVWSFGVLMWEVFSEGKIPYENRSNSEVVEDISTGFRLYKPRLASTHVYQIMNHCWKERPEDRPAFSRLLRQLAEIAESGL
The data set is described as follows: HotSpot radioisotope kinase assay. Type of data set: biochemical. Summed up:
as §1

The target of a further data set is T3, Bmx (Homo sapiens, UniProt P51813).
T3 sequence (P51813 1-675): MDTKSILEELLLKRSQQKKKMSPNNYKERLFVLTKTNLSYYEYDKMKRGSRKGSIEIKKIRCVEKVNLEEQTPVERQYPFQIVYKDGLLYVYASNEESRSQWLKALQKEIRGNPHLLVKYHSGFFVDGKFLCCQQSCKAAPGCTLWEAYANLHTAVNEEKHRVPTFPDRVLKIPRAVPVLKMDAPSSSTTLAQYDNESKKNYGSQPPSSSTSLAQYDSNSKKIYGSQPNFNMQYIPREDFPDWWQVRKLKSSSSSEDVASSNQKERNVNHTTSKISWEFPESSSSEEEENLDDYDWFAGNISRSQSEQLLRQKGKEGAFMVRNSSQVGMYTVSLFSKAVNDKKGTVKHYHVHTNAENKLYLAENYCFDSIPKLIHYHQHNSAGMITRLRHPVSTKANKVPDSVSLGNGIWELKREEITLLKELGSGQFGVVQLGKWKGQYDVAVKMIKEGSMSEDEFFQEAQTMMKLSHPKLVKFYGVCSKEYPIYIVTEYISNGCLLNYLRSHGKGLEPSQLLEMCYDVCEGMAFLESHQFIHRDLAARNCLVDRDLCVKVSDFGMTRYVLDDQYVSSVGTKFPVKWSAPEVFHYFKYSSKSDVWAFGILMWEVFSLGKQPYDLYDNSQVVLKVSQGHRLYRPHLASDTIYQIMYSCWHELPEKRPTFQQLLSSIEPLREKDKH
Kind of data set: HotSpot radioisotope kinase assay. Type of data set: biochemical. The method, boiled down:
as §1

The term IC50 denotes the point on the concentration scale where inhibition reaches its midpoint. A lower IC50 goes with higher potency.

`C=CC(=O)Nc1cccc(Nc2nc(Nc3ccc(OCCOC)cc3)ncc2F)c1` [CC-292]: in the data set on BMMΦ [1], the “Percentage of dead (7-AAD positive) or apoptotic (Annexin V positive) cells” value is “did not alter”. Further, in the data set on BMMΦ [2], the “TLR-dependent secretion of IL6” value was “decreased” and the “TLR-dependent secretion of TNF” value is on record as “decreased”.
On to `C=CC(=O)Nc1cccc(Nc2nc(Nc3ccc(OCCOC)c(F)c3)ncc2F)c1` [Compound1, N-(3-((5-fluoro-2-((3-fluoro-4-(2-methoxyethoxy)phenyl)amino)pyrimidin-4-yl)amino)phenyl)acrylamide], for which the Kinase selectivity result in the data set with Tec kinases is reported as “highly selective for Tec kinases”. The IC50 amounted to 22 nM against Tec, 12.5 nM against Btk, 172 nM against ITK and 2.1 nM on Bmx.
